From ChEMBL document CHEMBL1671641, “1,5-benzodiazepines, a novel class of hepatitis C virus polymerase nonnucleoside inhibitors” (Antimicrob Agents Chemother, 2008)

Legend:
[1] = system: Hepatitis C virus; assay: Antiviral activity against Hepatitis C virus 1b infected in human HuH7 cells assessed as inhibition of viral replication after 3 days by luciferase reporter assay; assay type: functional, organism-based, Hepacivirus hominis, genotype 1b, Huh-7; conditions: huh-7
Outline: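 HCV 1b subgenomic luciferase reporter replicon (clone ET) cells, 2,500 per well, were exposed to a nine-point 1/4 dilution series for 3 days. Replication was read as luciferase activity. Values are means ± SD from 2 to 23 independent experiments run in quadruplicate.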

[2] = system: MT4; assay: Cytotoxicity against LTR-Luc transfected human MT4 cells […] after 3 days by ATPLite assay; assay type: cell-based; conditions: mt4, 72 h, 72 h
[3] = Cytotoxicity against CMV-Luc transfected human HuH7 cells after 5 days; assay type: cell-based, Huh-7; conditions: huh-7, 120 h, 120 h
[4] = system: Hepatitis C virus; assay: Inhibition of Hepatitis C virus 1b J4 recombinant NS5B Cdelta 21 RNA dependent RNA polymerase overexpressed in Escherichia coli BL21 (DE3) by RdRp primer-dependent transcription assay; parameters: species or system Hepatitis C virus subtype 1b
[5] = system: Hepatitis C virus; assay: Inhibition of Hepatitis C virus 1b J4 recombinant NS5B Cdelta 21 RNA dependent RNA polymerase overexpressed in Escherichia coli BL21 (DE3) assessed as [alpha-33P]UTP incorporation by RdRp primer-independent transcription assay; parameters: species or system Hepatitis C virus subtype 1b
Outline: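 De novo (primer-independent) RdRp assay: 190 nM NS5BΔ21 (1b J4) with 86 nM HCV 3′ UTR template RNA, 0.5 mM each ATP/GTP/CTP, 10 μM UTP plus [α-³³P]UTP, in 20 mM Tris-HCl pH 7.5, 1 mM DTT, 5 mM MgCl₂, 20 mM NaCl. Incubated 2 h at room temperature, stopped with EDTA/tRNA, TCA-precipitated on filters, and scintillation-counted. Quadruplicate.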

[6] = system: Hepatitis C virus; assay: Non competitive inhibition of Hepatitis C virus 1b J4 recombinant NS5B Cdelta 21 RNA dependent RNA polymerase overexpressed in Escherichia coli BL21 (DE3) in presence of radiolabeled 20 nM GTP; parameters: species or system Hepatitis C virus subtype 1b
Outline: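 Primer-dependent RdRp assay using purified C-terminally truncated NS5BΔ21 (genotype 1b J4) expressed in E. coli BL21(DE3). Enzyme was incubated with a poly(rC)/oligo(rG13) template, radiolabeled GTP at 20 nM, and a range of inhibitor concentrations. IC50 was derived by nonlinear regression of the dose-response curves. The run was done once in quadruplicate, reported as means ± SEM.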

[7] = system: Hepatitis C virus; assay: Non competitive inhibition of Hepatitis C virus 1b J4 recombinant NS5B Cdelta 21 RNA dependent RNA polymerase overexpressed in Escherichia coli BL21 (DE3) in presence of radiolabeled 200 uM GTP
[8] = system: Hepatitis C virus; assay: Antiviral activity against Hepatitis C virus infected in cells assessed as log reduction in viral RNA level at 800 mg administered BID for 10 days; assay type: functional, Hepacivirus hominis

Compound | EC50 [1] [nM] | CC50 [2] [nM] | CC50 [3] [nM] | IC50 [4] [nM] | IC50 [5] [nM] | IC50 [6] [nM] | IC50 [7] [nM] | FC [8]
CC(=O)N1c2ccccc2NC2=C(C(=O)CC(C)(C)C2)C1c1ccc(OCc2ccccc2)c(Cl)c1 (single isomer, unassigned; 4a) | 1900 | 16400 | > 32000 | 1000 | 900 | 1000 | 1300 | –
CC1CCC(C(=O)N(c2cc(-c3ccccc3)sc2C(=O)[O-])C2CCC(O)CC2)CC1.[Na+] (stereo not drawn) [VCH-759] | – | – | – | – | – | – | – | 2.5
